Assay results taken from ChEMBL document CHEMBL3997797 (J Med Chem, 2017).

Assays:
[1] = biological target: Acetylcholinesterase (Homo sapiens) (UniProt P22303); test: Inhibition of human AChE at 10 uM using acetylthiocholine as substrate by spectrophotometric method relative to control
[2] = biological target: T1, Liver carboxylesterase 1 (Homo sapiens, UniProt P23141); test: Inhibition of human liver CES1 expressed in baculovirus infected sf9 cells using o-nitrophenyl acetate as substrate monitored at 15 secs interval for 5 mins
T1 sequence (P23141 whole entry): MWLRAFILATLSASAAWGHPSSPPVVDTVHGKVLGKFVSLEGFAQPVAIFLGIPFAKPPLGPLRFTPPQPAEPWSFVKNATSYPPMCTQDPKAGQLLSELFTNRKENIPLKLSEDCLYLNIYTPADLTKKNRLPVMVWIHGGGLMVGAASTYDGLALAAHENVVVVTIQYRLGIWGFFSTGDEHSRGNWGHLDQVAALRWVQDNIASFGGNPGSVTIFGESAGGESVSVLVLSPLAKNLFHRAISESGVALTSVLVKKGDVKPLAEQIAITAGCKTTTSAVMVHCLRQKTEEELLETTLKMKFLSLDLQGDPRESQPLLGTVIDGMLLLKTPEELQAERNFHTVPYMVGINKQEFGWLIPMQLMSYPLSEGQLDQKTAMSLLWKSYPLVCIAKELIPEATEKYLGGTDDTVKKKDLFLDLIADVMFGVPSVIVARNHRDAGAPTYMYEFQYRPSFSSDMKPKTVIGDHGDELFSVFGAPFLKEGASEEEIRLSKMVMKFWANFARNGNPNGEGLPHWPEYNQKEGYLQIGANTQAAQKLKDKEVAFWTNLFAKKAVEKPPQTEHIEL
In short: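 Purified hCE1 secreted from baculovirus-infected Sf9 cells, isolated from serum-free medium by preparative isoelectric focusing and chromatography. o-NPA hydrolysis measured with at least 8 inhibitor concentrations, each point in quadruplicate. Fractional inhibition fitted to a general partial-inhibition model (α 0 to ∞, β 0 to 1). The best model was chosen by r2 and Akaike's information criterion, and Ki was calculated from that model.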

[3] = biological target: T2, CES1 (liver carboxylesterase 1) (Homo sapiens, UniProt P23141); test: Inhibition of human liver CES1 expressed in U373MG cells assessed as oseltamivir carboxylate formation at 5 uM using oseltamivir as substrate preincubated for 30 mins followed by compound washout and subsequent compound/substrate addition measured after 30 mins by UPLC-MS method relative to control; type: cell-based; parameters: scale not given: the % may be the effect or the level left; settings: U373MG cells expressing human liver CES1, probe oseltamivir, read-out: Activity
T2 sequence (P23141 whole entry): T1 sequence (P23141 whole entry)
In short: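 U373MG cells expressing hCE1 (1 x 10^5/well) attached overnight. They were pretreated 30 min with 5 µM inhibitor, then media was replaced with fresh media containing 20 µM oseltamivir plus 5 µM inhibitor for 30 min. Media was mixed with an equal volume of acetonitrile and metabolites were quantified by UPLC-MS. Run in duplicate with DMSO control.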

[4] = biological target: T2, CES1 (liver carboxylesterase 1); test: Inhibition of human liver CES1 expressed in baculovirus infected sf9 cells at 10 uM using o-nitrophenyl acetate as substrate monitored at 15 secs interval for 5 mins relative to control; settings: probe o-nitrophenyl acetate
In short: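 Purified secreted hCE1 from Sf9 culture medium, isolated by isoelectric focusing and chromatography. Inhibitor tested at a single concentration of 10 µM against o-NPA hydrolysis. Read-out is percent inhibition.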

[5] = biological target: T3, CES2 (cocaine esterase) (Homo sapiens, UniProt O00748); test: Inhibition of human intestinal CES2 expressed in baculovirus infected sf9 cells at 10 uM using o-nitrophenyl acetate as substrate monitored at 15 secs interval for 5 mins relative to control; settings: probe o-nitrophenyl acetate
T3 sequence (O00748 whole entry): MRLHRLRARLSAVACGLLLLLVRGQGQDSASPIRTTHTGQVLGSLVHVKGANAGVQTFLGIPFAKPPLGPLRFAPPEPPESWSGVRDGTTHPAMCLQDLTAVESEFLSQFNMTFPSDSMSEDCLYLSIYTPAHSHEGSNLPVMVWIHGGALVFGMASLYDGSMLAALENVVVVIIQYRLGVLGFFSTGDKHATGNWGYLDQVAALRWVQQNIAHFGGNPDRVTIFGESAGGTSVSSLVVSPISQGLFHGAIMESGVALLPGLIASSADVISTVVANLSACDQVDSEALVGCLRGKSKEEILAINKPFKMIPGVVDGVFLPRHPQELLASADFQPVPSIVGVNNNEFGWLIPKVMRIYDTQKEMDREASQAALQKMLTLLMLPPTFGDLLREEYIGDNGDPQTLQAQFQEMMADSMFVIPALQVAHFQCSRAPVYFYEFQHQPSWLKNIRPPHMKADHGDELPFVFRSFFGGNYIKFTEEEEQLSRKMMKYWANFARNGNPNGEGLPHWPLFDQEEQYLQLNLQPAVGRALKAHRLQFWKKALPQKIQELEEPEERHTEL

[6] = biological target: T1, Liver carboxylesterase 1; test: Inhibition of human liver CES1 expressed in baculovirus infected sf9 cells using oseltamivir as substrate
[7] = biological target: T3, CES2 (cocaine esterase); test: Inhibition of human intestinal CES2 expressed in U373MG cells assessed as 7-ethyl-10-hydroxycamptothecin formation at 5 uM using irinotecan as substrate preincubated for 1 hr followed by substrate addition measured after 5 mins by HPLC method relative to control; type: cell-based; parameters: scale not given: the % may be the effect or the level left; settings: U373MG cells expressing human intestinal CES2, probe irinotecan, read-out: Activity
[8] = system: U373 MG; test: Growth inhibition of human U373MG cells after 72 hrs; type: cell-based, U-373MG ATCC
[9] = Drug metabolism in DMSO/sodium phosphate buffer assessed as tautomerization at pH 3 to 11 by UV-spectroscopic method; type: physicochemical
In short: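 UV absorbance spectra recorded in aqueous 20% DMSO:80% 200 mM sodium phosphate buffer across a range of pH values to follow tautomeric form.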

[10] = system: U373 MG; test: Cytotoxicity against human U373MG cells assessed as cell viability after 30 mins relative to control; type: cell-based; settings: u-373mg atcc, 0.5 h
[11] = organism: Homo sapiens; test: Selectivity ratio of Ki for human intestinal CES2 to Ki for human liver CES1
[12] = biological target: T4, Cocaine esterase (Homo sapiens, UniProt O00748); test: Inhibition of human intestinal CES2 expressed in baculovirus infected sf9 cells using o-nitrophenyl acetate as substrate monitored at 15 secs interval for 5 mins
T4 sequence (O00748 whole entry): T3 sequence (O00748 whole entry)

Sequence of Acetylcholinesterase (Homo sapiens) (P22303 whole entry): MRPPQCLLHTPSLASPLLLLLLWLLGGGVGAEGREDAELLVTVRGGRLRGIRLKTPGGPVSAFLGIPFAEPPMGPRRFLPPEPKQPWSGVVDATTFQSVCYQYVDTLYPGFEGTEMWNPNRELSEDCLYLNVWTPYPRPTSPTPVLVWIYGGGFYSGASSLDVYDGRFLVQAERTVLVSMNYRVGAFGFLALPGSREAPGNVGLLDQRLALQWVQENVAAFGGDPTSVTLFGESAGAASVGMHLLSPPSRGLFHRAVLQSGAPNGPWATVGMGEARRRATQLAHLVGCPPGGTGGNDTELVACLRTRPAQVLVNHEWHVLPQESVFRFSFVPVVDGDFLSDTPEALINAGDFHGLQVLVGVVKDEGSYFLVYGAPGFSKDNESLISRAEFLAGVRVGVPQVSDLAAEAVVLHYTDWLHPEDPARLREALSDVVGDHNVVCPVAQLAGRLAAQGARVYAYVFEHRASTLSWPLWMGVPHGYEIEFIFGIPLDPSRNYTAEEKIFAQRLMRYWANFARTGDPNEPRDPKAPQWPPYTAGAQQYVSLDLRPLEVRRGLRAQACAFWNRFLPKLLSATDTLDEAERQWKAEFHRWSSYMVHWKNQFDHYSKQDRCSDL

Compound | inhibition [1] | Ki [2] | activity at 0.5 h, 5 µM [3] | inhibition at 5 min, 10 µM [4] | inhibition at 5 min, 10 µM [5] | Ki [6] | activity at 5 min, 5 µM [7] | IC50 [8] | Drug metabolism [9] | Activity [10] | Ratio Ki [11] | Ki [12]
O=C1C=C(Oc2ccc(Br)cc2)c2ccccc2C1=O | 26% | 14.3 nM | 47% |  |  |  |  |  |  |  |  | 
O=C1C=C(Nc2ccc(I)cc2)c2ccccc2C1=O | 16% |  |  | 41% | 10% |  |  |  |  |  |  | 
CN(C1=CC(=O)C(=O)c2ccccc21)c1ccc(Cl)cc1 | 4% | 19.2 nM | 5% |  | 30% | 12.9 nM | 91% |  |  |  |  | 
O=C1C=C(Oc2ccc(I)cc2)c2ccccc2C1=O | 25% | 4.7 nM |  |  |  |  |  |  |  |  |  | 
COc1ccc(N(C)C2=CC(=O)C(=O)c3ccccc32)cc1 | 1% | 81.6 nM | 6% |  | 7% | 17.7 nM | 77% |  |  |  |  | 
CN(C1=CC(=O)C(=O)c2ccccc21)c1ccc(F)cc1 | 1% | 163 nM | 1% |  | 19% | 37.6 nM | 92% | 3900 nM | Metabolite_Notdetected | 96% |  | 
O=C1C=C(Nc2ccccc2)c2ccccc2C1=O | 5% |  |  | 30% | 12% |  |  |  | Metabolite_Detected |  |  | 
CN(C1=CC(=O)C(=O)c2ccccc21)c1ccc(Br)cc1 | 12% | 16.1 nM | 19% |  |  | 17.2 nM | 89% |  |  |  | 4 to 11 | 1840 nM
O=C1C=C(Oc2ccccc2)c2ccccc2C1=O | 11% | 23.8 nM | 19% |  |  |  |  |  | Metabolite_Notdetected |  |  | 
O=C1C=C(Nc2ccc(Cl)cc2)c2ccccc2C1=O | 23% |  |  | 33% | 22% |  |  |  |  |  |  | 
O=C1C=C(Oc2ccc(Cl)cc2)c2ccccc2C1=O | 31% | 18.9 nM | 20% |  |  |  |  |  |  |  |  | 
Cc1ccc(N(C)C2=CC(=O)C(=O)c3ccccc32)cc1 | 3% | 11.1 nM | 2% |  | 25% | 4.9 nM | 93% | 4600 nM |  | 100% |  | 
COc1ccc(NC2=CC(=O)C(=O)c3ccccc32)cc1 | 5% |  |  | 26% | 12% |  |  |  |  |  |  | 
O=C1C=C(Nc2ccc(Br)cc2)c2ccccc2C1=O | 16% |  |  | 26% | 12% |  |  |  |  |  |  | 
CC1(C)CCC2=C(O1)c1ccccc1C(=O)C2=O [LAPACHONE] | 10% | 1220 nM | 12% |  |  |  |  |  |  |  |  | 
COc1ccc(OC2=CC(=O)C(=O)c3ccccc32)cc1 | 18% | 17.8 nM | 14% |  |  |  |  |  |  |  |  | 
Cc1ccc(NC2=CC(=O)C(=O)c3ccccc32)cc1 | 17% |  |  | 44% | 15% |  |  |  |  |  |  | 
O=C1C=C(Oc2ccc(F)cc2)c2ccccc2C1=O | 22% | 45.3 nM | 25% |  |  |  |  |  | Metabolite_Notdetected |  |  | 
CN(C1=CC(=O)C(=O)c2ccccc21)c1ccc(I)cc1 | 31% | 400 to 408 nM |  |  | 83% | 148 nM |  |  |  |  | 4 to 11 | 284 nM
Cc1ccc(OC2=CC(=O)C(=O)c3ccccc32)cc1 | 8% | 4.44 nM | 13% |  |  |  |  |  |  |  |  | 
O=C1C=C(Nc2ccc(F)cc2)c2ccccc2C1=O | 21% |  |  | 40% | 14% |  |  |  |  |  |  | 
CN(C1=CC(=O)C(=O)c2ccccc21)c1ccccc1 | 3% | 90 nM | 8% |  | 33% | 32.1 nM | 77% | 12800 nM | Metabolite_Notdetected | 99% |  | 
